# Results: ChEMBL document CHEMBL5120910, “Small-Molecule Gankyrin Inhibition as a Therapeutic Strategy for Breast and Lung Cancer” (J Med Chem, 2022)
# How the values were obtained:
# A549 [1] = test: Antiproliferative activity against human A549 cells assessed as cell growth inhibition measured after 72 hrs by MTT assay; format: functional, cell-based; conditions: A549, 72 h
# Method in brief: (§1)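 Cells seeded at 2.5 × 10^4 cells/well, allowed 24 h before dosing, then exposed to increasing concentrations (0.5% DMSO final) for 72 h at 37 °C, 5% CO2. MTT added at 1 mg/mL final in complete media for 2 h, formazan dissolved in DMSO, absorbance read at 570 nm. 6–8 repeats per treatment; IC50 from concentration–response fit.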
# MDA-MB-231 = test: Antiproliferative activity against human MDA-MB-231 cells assessed as cell growth inhibition measured after 72 hrs by MTT assay; format: functional, cell-based; conditions: MDA-MB-231, 72 h; method in brief: as §1
# A549 [2] = test: Antiproliferative activity against human A549 cells assessed as cell growth inhibition measured at 100 uM after 72 hrs by MTT assay; format: functional; design: scale not given: the % may be the effect or the level left; method in brief: as §1
# [3] = Metabolic stability in human liver microsomes assessed as compound remaining preincubated for 10 mins followed by NADPH addition measured after 60 mins by HPLC analysis; format: ADME, Microsome; conditions: read-out: Stability
# [4] = molecular target: T1, 26S proteasome non-ATPase regulatory subunit 10 (Homo sapiens, UniProt O75832); test: Binding affinity to gankyrin (unknown origin) expressed in Escherichia coli BL21 (DE3) expression system assessed as dissociation constant at 1:1 protein to compound concentration by isothermal titration calorimetry
# T1 sequence (O75832 whole entry): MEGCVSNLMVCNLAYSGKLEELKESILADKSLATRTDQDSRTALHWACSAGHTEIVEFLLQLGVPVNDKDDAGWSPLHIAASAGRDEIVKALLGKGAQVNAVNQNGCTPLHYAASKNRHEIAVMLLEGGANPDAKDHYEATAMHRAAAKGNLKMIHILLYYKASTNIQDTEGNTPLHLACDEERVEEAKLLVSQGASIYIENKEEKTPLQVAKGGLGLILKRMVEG
SMILES,IC50 (A549 [1]),IC50 (MDA-MB-231),Activity (A549 [2]),remaining at 1 h [3],Kd [4]
COC(=O)c1ccc(-n2cc(CCCNC(=S)Nc3ccc(C)cc3)nn2)cc1,46.5 µM,> 100 µM,–,–,–
COC(=O)c1ccc(-c2cn(CCCC(=S)Nc3ccc(-c4ccccc4)cc3)nn2)cc1,42.3 µM,> 100 µM,–,–,–
COC(=O)c1ccc(-c2cn(CCCOS(=O)(=O)c3ccc(C)cc3)nn2)cc1,> 100 µM,39.1 µM,–,–,–
COC(=O)c1ccc(-n2cc(CCCNC(=O)Nc3ccc(C)cc3)nn2)cc1,36.4 µM,11.6 µM,–,–,–
COC(=O)c1ccc(-c2nnc(CCCOS(=O)(=O)c3ccc(C)cc3)o2)cc1,> 100 µM,> 100 µM,–,–,–
COC(=O)c1ccc(-n2cc(CCCOS(=O)(=O)c3ccc(C)cc3)nn2)cc1,> 100 µM,> 100 µM,0%,50%,0.532 µM
COC(=O)c1ccc(-n2cc(CCCc3nnc(-c4ccc(C)cc4)o3)nn2)cc1,65.1 µM,21.5 µM,–,–,–
COC(=O)c1ccc(-n2cc(CCCNC(=O)c3ccc(C)cc3)nn2)cc1,> 100 µM,> 100 µM,–,–,–
COC(=O)c1ccc(-n2nncc2CCCOS(=O)(=O)c2ccc(C)cc2)cc1,> 100 µM,58.1 µM,–,–,–
COC(=O)c1ccc(-c2cn(CCCC(=S)Nc3ccc(C)cc3)nn2)cc1,50 µM,> 100 µM,–,–,–
COC(=O)c1ccc(-n2cc(CCCC(=O)Nc3ccc(C)cc3)nn2)cc1,75.7 µM,9.7 µM,–,–,–
COC(=O)c1ccc(-c2nnc(CCCOS(=O)(=O)c3ccc(C)cc3)[nH]2)cc1,> 100 µM,> 100 µM,–,–,–
COC(=O)c1ccc(-n2cc(CCCC(=S)Nc3ccc(C)cc3)nn2)cc1,7.9 µM,8.1 µM,–,–,–
